Laboratory results reported in ChEMBL document CHEMBL1156628, “Further studies on lead compounds containing the opioid pharmacophore Dmt-Tic” (J Med Chem, 2008).
Active and inactive are the calls of the source. Where a SMILES comes first, the peptide text is derived from it. [ ]: non-standard residue; d: D form. The star is where a group is joined. Dmt = Cc1cc(O)cc(C)c1C[C@H](N)C(=O)O; Tic = O=C(O)[C@@H]1Cc2ccccc2CN1; NHBn = c1ccc(CN*)cc1; NHPh = c1ccc(N*)cc1

Tests used:
Mu-type opioid receptor = Mu-type opioid receptor (Rattus norvegicus, UniProt P33535); test: Displacement of [3H]DAMGO from mu opioid receptor in Sprague-Dawley rat brain P2 synaptosomal membrane
Procedure, shortened: (§1)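 Competition binding to Sprague-Dawley rat brain P2 synaptosomal membranes, preincubated to strip endogenous opioids and stored at −80 °C in buffered 20% glycerol. Incubated at equilibrium for 2.5 h at 23 °C. Separated on polyethylenimine-soaked (0.1%) glass-fibre filters washed three times in ice-cold buffered BSA. Duplicates at five to eight doses, 3–5 independent membrane preparations; Ki by Cheng–Prusoff, mean ± SE.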

[1] = target: Delta-type opioid receptor (Rattus norvegicus, UniProt P33533); test: Displacement of [3H]deltorphin2 from delta opioid receptor in Sprague-Dawley rat brain P2 synaptosomal membrane; procedure, shortened: as §1
[2] = target: Delta-type opioid receptor (Mus musculus, UniProt P32300); test: Antagonist activity at delta opioid receptor in mouse vas deferens assessed as effect on deltorphin 2-induced response; format: functional, tissue-based; settings: read-out: pA2 (converted)
Procedure, shortened: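 Single mouse vas deferens suspended in an organ bath in balanced physiological salt buffer, pH 7.5. Agonism measured as inhibition of electrically evoked contraction, with IC50 taken from dose-response curves; DPDPE was the internal standard. Antagonism tested against deltorphin II and given as pA2 (Schild plot / Kosterlitz and Watt method). Values are mean ± SE of separate tissue assays.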

Rattus norvegicus = species: Rattus norvegicus; test: Selectivity ratio of Ki for mu opioid receptor in Sprague-Dawley rat brain to Ki for delta opioid receptor in Sprague-Dawley rat brain
Mus musculus [3] = test: Analgesic activity in icv dosed Swiss-Webster mouse by tail flick test; format: functional, organism-based
Mus musculus [4] = test: Analgesic activity in icv dosed Swiss-Webster mouse after 10 mins by hot plate test; format: functional, organism-based
Procedure, shortened: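 Male Swiss-Webster mice (20–25 g) given 5 μL of peptide in saline icv at bregma; only mice with a correct needle tract were counted. For hot plate: 55 ± 0.1 °C, start 10 min post-dose, latency to jump, lick or shake hind paw, 30 s cut-off, repeated every 10 min.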

Mus musculus [5] = test: Antinociceptive activity in Swiss-Webster mouse at 10 ug, icv after 10 mins by hot plate test in presence of naltrindole; format: functional, organism-based
Procedure, shortened: (§2)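 Mice given sc naltrindole (3 mg/kg) or naloxone (10 mg/kg), then 20 min later 10 µg/mouse icv in 5 μL saline. Nociception measured by hot-plate (55 °C, latency to jump/lick/paw-shake, 30 s cut-off, every 10 min) or tail-flick.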

Mus musculus [6] = test: Toxicity in Swiss-Webster mouse assessed as induction of agitated behavior at 10 ug, icv; format: organism-based; settings: in vivo, icv_or_intrathecal
Brain = test: Stability in Swiss mouse brain after 2 hrs; format: ADME, tissue-based
Mus musculus [7] = test: Antinociceptive activity in Swiss-Webster mouse at 10 ug, icv after 10 mins by hot plate test in presence of naloxone; format: functional, organism-based; procedure, shortened: as §2
Mus musculus [8] = test: Antinociceptive activity in Swiss-Webster mouse at 10 ug, icv by tail flick test in presence of naltrindole; format: functional, organism-based; procedure, shortened: as §2
Plasma = test: Stability in Swiss mouse plasma after 4 hrs; format: ADME, cell-free
Mus musculus [9] = test: Toxicity in icv dosed Swiss-Webster mouse assessed as induction of convulsion; format: organism-based; settings: in vivo, icv_or_intrathecal
Mus musculus [10] = test: Antinociceptive activity in Swiss-Webster mouse at 10 ug, icv by tail flick test in presence of naloxone; format: functional, organism-based; procedure, shortened: as §2
Mus musculus [11] = test: Toxicity in Swiss-Webster mouse assessed as induction of sedation at 10 ug, icv; format: organism-based; settings: in vivo, icv_or_intrathecal

Delta-type opioid receptor (Rattus norvegicus, UniProt P33533), sequence (P33533 whole entry): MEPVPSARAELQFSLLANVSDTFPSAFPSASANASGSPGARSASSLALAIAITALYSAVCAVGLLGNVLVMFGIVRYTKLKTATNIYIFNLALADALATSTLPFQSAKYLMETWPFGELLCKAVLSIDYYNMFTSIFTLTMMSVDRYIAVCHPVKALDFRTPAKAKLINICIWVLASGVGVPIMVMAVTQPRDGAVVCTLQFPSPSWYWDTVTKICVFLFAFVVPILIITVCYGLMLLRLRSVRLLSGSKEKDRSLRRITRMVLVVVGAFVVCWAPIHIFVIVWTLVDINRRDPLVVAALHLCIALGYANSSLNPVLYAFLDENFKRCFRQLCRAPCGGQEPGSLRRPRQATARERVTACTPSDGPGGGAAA
Mu-type opioid receptor, sequence (P33535 whole entry): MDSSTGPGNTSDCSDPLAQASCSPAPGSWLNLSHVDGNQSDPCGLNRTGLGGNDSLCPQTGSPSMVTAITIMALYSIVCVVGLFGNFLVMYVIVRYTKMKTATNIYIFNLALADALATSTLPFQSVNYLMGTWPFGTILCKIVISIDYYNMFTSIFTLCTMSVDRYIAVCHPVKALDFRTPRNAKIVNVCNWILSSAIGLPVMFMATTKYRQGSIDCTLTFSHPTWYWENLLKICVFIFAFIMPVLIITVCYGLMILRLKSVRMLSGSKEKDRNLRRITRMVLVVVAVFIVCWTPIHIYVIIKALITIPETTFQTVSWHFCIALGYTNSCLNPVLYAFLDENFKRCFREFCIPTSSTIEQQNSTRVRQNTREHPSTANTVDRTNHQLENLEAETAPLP
Delta-type opioid receptor (Mus musculus, UniProt P32300), sequence (P32300 whole entry): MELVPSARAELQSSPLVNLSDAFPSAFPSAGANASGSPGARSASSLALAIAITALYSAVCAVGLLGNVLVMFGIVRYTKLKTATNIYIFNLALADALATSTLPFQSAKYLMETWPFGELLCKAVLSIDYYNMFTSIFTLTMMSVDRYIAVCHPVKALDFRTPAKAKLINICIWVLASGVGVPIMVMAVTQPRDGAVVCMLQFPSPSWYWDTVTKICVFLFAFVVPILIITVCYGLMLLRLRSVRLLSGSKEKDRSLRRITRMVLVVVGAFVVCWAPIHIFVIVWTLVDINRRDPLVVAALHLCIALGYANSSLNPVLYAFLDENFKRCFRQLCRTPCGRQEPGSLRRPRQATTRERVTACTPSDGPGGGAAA

SMILES: Cc1cc(O)cc(C)c1C[C@H](N)C(=O)N1Cc2ccccc2C[C@H]1C(=O)N[C@@H](CC(=O)O)C(=O)NCc1ccccc1 (H-[Dmt]-[Tic]-Asp-NHBn)
- Ki (Mu-type opioid receptor): 309 nM
- Ki [1]: 0.054 nM
- Kb [2]: 2.95 nM

SMILES: Cc1cc(O)cc(C)c1C[C@H](N)C(=O)N1Cc2ccccc2C[C@H]1C(=O)N[C@@H](CC(=O)O)c1nc2ccccc2[nH]1
- Ratio Ki (Rattus norvegicus): 122
- Activity (Mus musculus [3]): Dose-dependent effect
- Activity (Mus musculus [4]): Dose-dependent effect
- Activity (Mus musculus [5]): Active
- Activity (Mus musculus [6]): Toxic
- Stability (Brain): Stable
- Activity (Mus musculus [7]): Active
- Activity (Mus musculus [8]): inactive
- Kb [2]: 0.126 nM
- Stability (Plasma): Stable
- Activity (Mus musculus [9]): Toxic
- Activity (Mus musculus [10]): inactive

SMILES: Cc1cc(O)cc(C)c1C[C@H](N)C(=O)N1Cc2ccccc2C[C@H]1C(=O)NCC(=O)Nc1ccccc1 (H-[Dmt]-[Tic]-Gly-NHPh)
- Ratio Ki (Rattus norvegicus): 4

SMILES: Cc1cc(O)cc(C)c1C[C@H](N)C(=O)N1Cc2ccccc2C[C@H]1C(=O)N[C@H](CC(=O)O)c1nc2ccccc2n1C
- Ratio Ki (Rattus norvegicus): 169
- Ki (Mu-type opioid receptor): 11.8 nM
- Ki [1]: 0.07 nM
- Kb [2]: 0.224 nM

SMILES: Cc1cc(O)cc(C)c1C[C@H](N)C(=O)N1Cc2ccccc2C[C@H]1C(=O)N[C@@H](CC(=O)O)C(=O)N(C)c1ccccc1
- Ratio Ki (Rattus norvegicus): 1960
- Ki (Mu-type opioid receptor): 364 nM
- Ki [1]: 0.186 nM
- Kb [2]: 1.78 nM

SMILES: Cc1cc(O)cc(C)c1C[C@H](N)C(=O)N1Cc2ccccc2C[C@H]1C(=O)N[C@H](CC(=O)O)C(=O)Nc1ccccc1
- Ratio Ki (Rattus norvegicus): 129
- Ki (Mu-type opioid receptor): 7.49 nM
- Ki [1]: 0.058 nM
- Kb [2]: 2.4 nM

SMILES: Cc1cc(O)cc(C)c1C[C@H](N)C(=O)N1Cc2ccccc2C[C@H]1C(=O)N[C@@H](CC(=O)O)c1nc2ccccc2n1C
- Ratio Ki (Rattus norvegicus): 101
- Activity (Mus musculus [3]): Dose-dependent effect
- Ki (Mu-type opioid receptor): 5.93 nM
- Activity (Mus musculus [4]): Dose-dependent effect
- Activity (Mus musculus [5]): Active
- Activity (Mus musculus [11]): Toxic
- Stability (Brain): Stable
- Activity (Mus musculus [7]): Active
- Ki [1]: 0.059 nM
- Activity (Mus musculus [8]): inactive
- Kb [2]: 0.126 nM
- Stability (Plasma): Stable
- Activity (Mus musculus [9]): Toxic
- Activity (Mus musculus [10]): inactive

SMILES: Cc1cc(O)cc(C)c1C[C@H](N)C(=O)N1Cc2ccccc2C[C@H]1C(=O)NCC(=O)N(C)c1ccccc1
- Ratio Ki (Rattus norvegicus): 12
- Ki (Mu-type opioid receptor): 1.75 nM
- Ki [1]: 0.143 nM
- Kb [2]: 1.58 nM

SMILES: Cc1cc(O)cc(C)c1C[C@H](N)C(=O)N1Cc2ccccc2C[C@H]1C(=O)N[C@H](CC(=O)O)C(=O)N(C)c1ccccc1
- Ratio Ki (Rattus norvegicus): 536
- Ki (Mu-type opioid receptor): 45 nM
- Ki [1]: 0.084 nM
- Kb [2]: 8.71 nM

SMILES: Cc1cc(O)cc(C)c1C[C@H](N)C(=O)N1Cc2ccccc2C[C@H]1C(=O)N[C@@H](CC(=O)O)C(=O)Nc1ccccc1
- Ratio Ki (Rattus norvegicus): 300
- Ki (Mu-type opioid receptor): 10.8 nM
- Ki [1]: 0.036 nM
- Kb [2]: 0.398 nM

SMILES: Cc1cc(O)cc(C)c1C[C@H](N)C(=O)N1Cc2ccccc2C[C@H]1C(=O)N[C@H](CC(=O)O)c1nc2ccccc2[nH]1
- Ratio Ki (Rattus norvegicus): 240
- Ki (Mu-type opioid receptor): 16.1 nM
- Ki [1]: 0.067 nM

SMILES: Cc1cc(O)cc(C)c1C[C@H](N)C(=O)N1Cc2ccccc2C[C@H]1C(=O)NCC(=O)NCc1ccccc1 (H-[Dmt]-[Tic]-Gly-NHBn)
- Ratio Ki (Rattus norvegicus): 5
